Published values of several laboratories.
Each line is one published result; the experiments were not run side by side.
Target: Receptor tyrosine-protein kinase erbB-2 (ERBB2, Homo sapiens, UniProt P04626)

COc1ccc2oc(-c3ccc4nc(N)oc4c3)c/c(=N\c3ccccc3NC(=O)CCN)c2c1
remaining binding (binding; 1 µM): 104%

C=CC(=O)N1CCC[C@@H](n2nc(-c3ccc(Oc4ccccc4)cc3)c3c(N)ncnc32)C1
inhibition (enzyme activity, inhibitor; 1 µM): 100%

C1=C/COCc2cc(ccc2OCCN2CCCC2)Nc2nccc(n2)-c2cccc(c2)COC/1
remaining binding (binding; 0.1 µM): 100%

CO[C@@H]1[C@H](N(C)C(=O)c2ccccc2)C[C@H]2O[C@]1(C)n1c3ccccc3c3c4c(c5c6ccccc6n2c5c31)C(=O)NC4
inhibition (enzyme activity, inhibitor; 1 µM): 0%

C[C@H]1CC[C@H](n2c3cnccc3c3cnc(Nc4ccc5c(n4)CCN(C(=O)CO)C5)nc32)CC1
remaining binding (binding, competition with immobilised ligand; 1 µM): 100%

C#Cc1cnc(Nc2ccnc(CO)c2)nc1Nc1ccccc1S(C)(=O)=NC#N (stereo not shown)
remaining signal (cell-free assay; 1 µM): 86%

CCCCC(=O)Nc1ccc(-c2ccc3ncn(CCC)c(=O)c3c2)cn1
remaining binding (binding, competition with immobilised ligand; 0.5 µM): 97%

COc1c(Cl)cccc1Nc1c(-c2ccncc2OC[C@@H]2COCCO2)[nH]c2c1C(=O)NCC2
inhibition (enzyme activity, inhibitor, radiometric; 1 µM): > 80%

Cc1ccc(NC(=O)c2ccnc(C(F)(F)F)c2)cc1-c1cc(OCCO)nc(N2CCOCC2)c1
remaining binding (binding, competition with immobilised ligand; 1 µM): 72%

N#Cc1ccc(NC(=O)Nc2ccccc2)cc1
remaining binding (cell-free assay, competition with immobilised ligand; 25 µM): 100%
